In ChEMBL document CHEMBL2010685, “Synthesis and biological evaluation of novel bifendate derivatives bearing 6,7-dihydro-dibenzo[c,e]azepine scaffold as potent P-glycoprotein inhibitors” (Eur J Med Chem, 2012):
pIC50: −log10 of the molar value. Activity calls are given as the source filed them. The rule behind the calls is not given here.

Key:
[1] = Cytotoxicity against human K562/A02 cells expressing p-glycoprotein after 72 hrs by MTS assay; format: functional, cell-based; conditions: K562/A02, 72 h
How it was run: (§1)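 K562 and K562/A02 cells (1 × 10⁴/well) seeded in RPMI-1640 and incubated 24 h. Exponentially growing cells then exposed to various compound concentrations for 72 h at 37 °C (5% CO₂, 95% humidity). MTS added for 3 h more, absorbance read at 490 nm. IC₅₀ from dose-response curves, mean of triplicate experiments.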

[2] = test system: K562; assay: Ratio of IC50 for human K562/A02 cells expressing p-glycoprotein to IC50 for human K562 cells; format: functional
[3] = test system: K562; assay: Cytotoxicity against human K562 cells after 72 hrs by MTS assay; format: functional, cell-based; conditions: K562, 72 h; how it was run: as §1
[4] = Cytotoxicity against human K562/A02 cells expressing p-glycoprotein assessed as cell killing at 5 uM after 72 hrs by MTS assay; format: cell-based; conditions: k562/a02, 72 h
[5] = test system: K562; assay: Cytotoxicity against human K562 cells assessed as cell killing at 5 uM after 72 hrs by MTS assay; format: cell-based; conditions: k562, 72 h
[6] = Induction of ATPase activity of p-glycoprotein at 200 uM by luminescence assay relative to control
[7] = test system: K562; assay: Induction of adriamycin accumulation in human K562 cells at 0.3 to 10 uM by flow cytometry; format: functional, cell-based
How it was run: (§2)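 Rh123 or adriamycin (0.5) then added for 30 min. Stopped with ice-cold PBS and centrifugation, washed three times in ice-cold PBS, analysed by flow cytometry. Fluorescence expressed as fold of 0.1% DMSO control; three independent experiments.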

[8] = molecular target: T1, ATP-dependent translocase ABCB1 (Homo sapiens, UniProt P08183); assay: Inhibition of p-glycoprotein-mediated rhodamine 123 efflux in human K562/A02 cells after 60 mins by fluorescence microscopic analysis; format: cell-based; conditions: k562/a02, 1 h
T1 sequence (P08183 whole entry): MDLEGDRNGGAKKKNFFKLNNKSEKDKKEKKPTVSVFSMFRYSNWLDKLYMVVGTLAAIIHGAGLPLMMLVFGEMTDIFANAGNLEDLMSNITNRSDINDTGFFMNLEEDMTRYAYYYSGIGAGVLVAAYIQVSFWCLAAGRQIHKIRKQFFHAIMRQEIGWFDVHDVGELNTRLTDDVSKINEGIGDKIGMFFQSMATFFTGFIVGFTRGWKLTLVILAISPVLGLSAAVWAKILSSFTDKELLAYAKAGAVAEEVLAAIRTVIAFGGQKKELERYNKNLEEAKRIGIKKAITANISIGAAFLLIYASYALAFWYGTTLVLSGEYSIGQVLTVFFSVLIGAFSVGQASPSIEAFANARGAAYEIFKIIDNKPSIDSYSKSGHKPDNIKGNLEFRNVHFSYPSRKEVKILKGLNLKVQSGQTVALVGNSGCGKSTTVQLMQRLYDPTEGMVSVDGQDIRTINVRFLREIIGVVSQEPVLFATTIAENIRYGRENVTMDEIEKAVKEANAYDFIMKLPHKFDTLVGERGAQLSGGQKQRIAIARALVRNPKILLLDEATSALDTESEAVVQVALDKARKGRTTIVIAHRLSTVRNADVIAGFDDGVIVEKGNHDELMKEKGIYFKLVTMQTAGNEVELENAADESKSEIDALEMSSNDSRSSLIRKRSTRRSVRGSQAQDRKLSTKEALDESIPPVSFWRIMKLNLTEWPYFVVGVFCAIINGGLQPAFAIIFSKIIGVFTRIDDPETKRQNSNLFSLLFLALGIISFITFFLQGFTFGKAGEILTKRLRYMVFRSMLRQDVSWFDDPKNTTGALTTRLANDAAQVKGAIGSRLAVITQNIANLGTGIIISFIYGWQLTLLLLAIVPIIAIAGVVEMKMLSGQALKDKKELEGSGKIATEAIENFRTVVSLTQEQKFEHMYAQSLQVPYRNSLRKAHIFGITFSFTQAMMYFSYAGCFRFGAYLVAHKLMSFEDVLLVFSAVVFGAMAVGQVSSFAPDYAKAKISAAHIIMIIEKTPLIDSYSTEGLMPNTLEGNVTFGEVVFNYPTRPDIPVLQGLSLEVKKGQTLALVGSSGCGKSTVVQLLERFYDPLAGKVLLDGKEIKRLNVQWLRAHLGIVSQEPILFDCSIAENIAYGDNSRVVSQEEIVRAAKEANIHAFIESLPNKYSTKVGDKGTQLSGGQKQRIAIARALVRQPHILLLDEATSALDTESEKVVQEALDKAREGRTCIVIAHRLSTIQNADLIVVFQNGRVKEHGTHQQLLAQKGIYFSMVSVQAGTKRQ

[9] = molecular target: T1, ATP-dependent translocase ABCB1; assay: Inhibition of p-glycoprotein-mediated rhodamine 123 efflux in human K562/A02 cells at 2.5 uM after 60 mins by fluorescence microscopic analysis; format: cell-based; conditions: k562/a02, 1 h
[10] = test system: K562/A02; assay: Reversal of p-glycoprotein-mediated multidrug-resistant in human K562/A02 cells assessed as increase of adriamycin-induced cytotoxic effect at 2.5 uM after 72 hrs by MTS assay; format: cell-based
How it was run: (§3)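 Viability by MTS assay. Survival rate expressed as percent growth relative to untreated control, mean ± S.D. of three independent experiments.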

[11] = test system: K562/A02; assay: Reversal of p-glycoprotein-mediated multidrug-resistant in human K562/A02 cells assessed as increase of adriamycin-induced cytotoxic effect at 1.25 uM after 72 hrs by MTS assay; format: cell-based; how it was run: as §3
[12] = Cytotoxicity against human K562/A02 cells expressing p-glycoprotein assessed as cell survival rate at 1.25 uM after 72 hrs by MTS assay; format: cell-based; conditions: read-out: Activity
[13] = test system: K562/A02; assay: Reversal of p-glycoprotein-mediated multidrug-resistant in human K562/A02 cells assessed as increase of adriamycin-induced cytotoxic effect at 5 uM after 72 hrs by MTS assay; format: cell-based; how it was run: as §3
[14] = test system: K562/A02; assay: Reversal of p-glycoprotein-mediated multidrug-resistant in human K562/A02 cells assessed as increase of adriamycin-induced cytotoxic effect after 72 hrs by MTS assay; format: cell-based; how it was run: as §3
[15] = test system: K562; assay: Potentiation of adriamycin-induced cytotoxic effect in human K562 cells assessed as cell survival rate at 1.25 to 5 uM after 72 hrs by MTS assay; format: functional, cell-based; how it was run: as §3
[16] = molecular target: T1, ATP-dependent translocase ABCB1; assay: Inhibition of p-glycoprotein mRNA expression in human K562/A02 cells at 5 uM after 72 hrs by RT-PCR analysis; format: functional, cell-based; conditions: k562/a02, 72 h
[17] = molecular target: T1, ATP-dependent translocase ABCB1; assay: Inhibition of p-glycoprotein protein expression in human K562/A02 cells at 5 uM after 72 hrs by Western blot analysis; format: functional, cell-based; conditions: k562/a02, 72 h
[18] = Reversal of p-glycoprotein-mediated multidrug-resistant in human K562/A02 cells assessed as increase of adriamycin-induced cytotoxic effect at 2.5 uM treated 24 hrs before adriamycin challenge followed by drug washout by MTS assay; format: cell-based
[19] = Reversal of p-glycoprotein-mediated multidrug-resistant in human K562/A02 cells assessed as increase of adriamycin-induced cytotoxic effect at 2.5 uM treated for 24 hrs followed by adriamycin treated 6 hrs after drug washout by MTS assay; format: cell-based
[20] = Reversal of p-glycoprotein-mediated multidrug-resistant in human K562/A02 cells assessed as increase of adriamycin-induced cytotoxic effect at 2.5 uM treated for 24 hrs followed by adriamycin treated 12 hrs after drug washout by MTS assay; format: cell-based
[21] = Reversal of p-glycoprotein-mediated multidrug-resistant in human K562/A02 cells assessed as increase of adriamycin-induced cytotoxic effect at 2.5 uM treated for 24 hrs followed by adriamycin treated 24 hrs after drug washout by MTS assay; format: cell-based; conditions: K562/A02, 24 h
[22] = Induction of ATPase activity of p-glycoprotein at 40 uM by luminescence assay relative to control
[23] = molecular target: T1, ATP-dependent translocase ABCB1; assay: Inhibition of p-glycoprotein in human K562/A02 cells assessed as accumulation of rhodamine 123 at 10 uM by flow cytometry relative to control; format: cell-based; conditions: k562/a02, 10 µM; how it was run: as §2
[24] = molecular target: T1, ATP-dependent translocase ABCB1; assay: Inhibition of p-glycoprotein in human K562/A02 cells assessed as accumulation of rhodamine 123 by flow cytometry; format: cell-based; how it was run: as §2
[25] = test system: K562; assay: Induction of rhodamine 123 accumulation in human K562 cells at 0.3 to 10 uM by flow cytometry; format: functional, cell-based; how it was run: as §2
[26] = molecular target: T1, ATP-dependent translocase ABCB1; assay: Inhibition of p-glycoprotein in human K562/A02 cells assessed as accumulation of adriamycin by flow cytometry; format: cell-based; how it was run: as §2
[27] = Reversal of p-glycoprotein-mediated multidrug-resistant in human K562/A02 cells assessed as increase of adriamycin-induced cytotoxic effect at 10 uM treated 24 hrs before adriamycin challenge followed by drug washout by MTS assay
[28] = Reversal of p-glycoprotein-mediated multidrug-resistant in human K562/A02 cells assessed as increase of adriamycin-induced cytotoxic effect at 10 uM treated for 24 hrs followed by adriamycin treated 6 hrs after drug washout by MTS assay
[29] = Reversal of p-glycoprotein-mediated multidrug-resistant in human K562/A02 cells assessed as increase of adriamycin-induced cytotoxic effect at 10 uM treated for 24 hrs followed by adriamycin treated 12 hrs after drug washout by MTS assay
[30] = Reversal of p-glycoprotein-mediated multidrug-resistant in human K562/A02 cells assessed as increase of adriamycin-induced cytotoxic effect at 10 uM treated for 24 hrs followed by adriamycin treated 24 hrs after drug washout by MTS assay; conditions: K562/A02, 24 h

## COc1cccc2c1C(=O)c1c(O)c3c(c(O)c1C2=O)C[C@@](O)(C(=O)CO)C[C@@H]3O[C@H]1C[C@H](N)[C@H](O)[C@H](C)O1 [DOXORUBICIN]
[1]
  pIC50: 4.33
[2]
  Ratio IC50: 108

## COc1cc2c(c3c1OCO3)-c1c(cc(OC)c3c1OCO3)CN(c1ccccc1)C2
[1]
  pIC50: < 4.00
[3]
  pIC50: < 4.00

## CCN1Cc2cc(OC)c3c(c2-c2c(cc(OC)c4c2OCO4)C1=O)OCO3
[1]
  pIC50: < 4.00
[3]
  pIC50: < 4.00

## CCCN1Cc2cc(OC)c3c(c2-c2c(cc(OC)c4c2OCO4)C1)OCO3
[4]
  Activity: 10%
[5]
  Activity: 10%
[1]
  pIC50: 4.06
[3]
  pIC50: 3.97

## SODIUM ORTHOVANAD
[6]
  RLU: 282000

## COc1cc2c(c3c1OCO3)-c1c(cc(OC)c3c1OCO3)CN(CCc1ccc3c(c1)OCO3)C2
[7]
  Activity: inactive
[8]
  inhibition (INH): Dose-dependent effect
[9]
  inhibition (INH): Active
[10]
  Activity: 8%
[4]
  Activity: 10%
[11]
  Activity: 30%
[12]
  viability at 72 h, 1.25 µM: 98%
[13]
  Activity: 6%
[14]
  Activity: Dose-dependent effect
[15]
  Activity: inactive
[16]
  inhibition (INH): Not Active
[17]
  inhibition (INH): Not Active
[18]
  pIC50: 5.75
[19]
  pIC50: 5.61
[20]
  pIC50: 5.30
[21]
  pIC50: 4.99
[22]
  RLU: 283000
[5]
  Activity: 10%
[1]
  pIC50: 4.33
[3]
  pIC50: 4.27
[23]
  fold change (FC): 11.2
[24]
  inhibition (INH): Dose-dependent effect
[25]
  Activity: inactive
[26]
  inhibition (INH): Dose-dependent effect

## COc1cc2c(c3c1OCO3)-c1c(cc(OC)c3c1OCO3)CN(C)C2
[4]
  Activity: 10%
[5]
  Activity: 10%
[1]
  pIC50: 3.97
[3]
  pIC50: 3.85

## COc1cc2c(c3c1OCO3)-c1c(cc(OC)c3c1OCO3)C(=O)N(Cc1ccccc1)C2
[1]
  pIC50: 4.27
[3]
  pIC50: 4.36

## CCN1Cc2cc(OC)c3c(c2-c2c(cc(OC)c4c2OCO4)C1)OCO3
[4]
  Activity: 10%
[5]
  Activity: 10%
[1]
  pIC50: 3.93
[3]
  pIC50: 3.90

## CCCCN1Cc2cc(OC)c3c(c2-c2c(cc(OC)c4c2OCO4)C1=O)OCO3
[1]
  pIC50: 4.35
[3]
  pIC50: 4.38

## CCCCN1Cc2cc(OC)c3c(c2-c2c(cc(OC)c4c2OCO4)C1)OCO3
[1]
  pIC50: < 4.00
[3]
  pIC50: 4.11

## COc1ccc(CCN(C)CCCC(C#N)(c2ccc(OC)c(OC)c2)C(C)C)cc1OC (stereo unspecified)
[7]
  Activity: inactive
[13]
  Activity: > 50%
[27]
  pIC50: 4.89
[28]
  pIC50: 4.58
[29]
  pIC50: 4.29
[30]
  pIC50: 4.29
[24]
  inhibition (INH): Dose-dependent effect
[25]
  Activity: inactive
[26]
  inhibition (INH): Dose-dependent effect

## COc1cc2c(c3c1OCO3)-c1c(cc(OC)c3c1OCO3)CN(CCc1ccccc1)C2
[10]
  Activity: Active
[4]
  Activity: 10%
[16]
  inhibition (INH): Not Active
[17]
  inhibition (INH): Not Active
[5]
  Activity: 10%
[1]
  pIC50: 4.47
[3]
  pIC50: 4.34
[23]
  fold change (FC): 10.1
[24]
  inhibition (INH): Dose-dependent effect
[25]
  Activity: inactive

## COc1cc2c(c3c1OCO3)-c1c(cc(OC)c3c1OCO3)CN(CCO)C2
[4]
  Activity: 10%
[5]
  Activity: 10%
[1]
  pIC50: < 3.70
[3]
  pIC50: < 3.70

## COC(=O)CN1Cc2cc(OC)c3c(c2-c2c(cc(OC)c4c2OCO4)C1=O)OCO3
[1]
  pIC50: < 4.00
[3]
  pIC50: < 4.00

## COC(=O)c1cc(OC)c2c(c1-c1c(C(=O)OC)cc(OC)c3c1OCO3)OCO2 [BIFENDATE]
[23]
  fold change (FC): 1.2

## COC(=O)CN1Cc2cc(OC)c3c(c2-c2c(cc(OC)c4c2OCO4)C1)OCO3
[1]
  pIC50: < 4.00
[3]
  pIC50: < 4.00

## COc1cc2c(c3c1OCO3)-c1c(cc(OC)c3c1OCO3)CN(Cc1ccccc1)C2
[4]
  Activity: 10%
[16]
  inhibition (INH): Not Active
[17]
  inhibition (INH): Not Active
[5]
  Activity: 10%
[1]
  pIC50: 3.95
[3]
  pIC50: < 3.70
[23]
  inhibition (INH): Active
[24]
  inhibition (INH): Dose-dependent effect
[25]
  Activity: inactive
